According to ChEMBL document CHEMBL1147196, “Chemotherapy of leishmaniasis. Part V: Synthesis and in vitro bioevaluation of novel pyridinone derivatives” (Eur J Med Chem, 2007):
In brackets after ≈: the same amount, converted by molar mass. Activity calls are given as the source filed them. The rule behind the calls is not given here.

Tests used:
Leishmania donovani [1] = assay: Antipromastigote activity against Leishmania donovani MHOM IN/Dd8 assessed as luciferase activity after 72 hrs; type: functional, organism-based; details: for IC50 / IC90: MHOM IN/Dd8, 72 h
Method in brief: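 Firefly-luciferase-transfected promastigotes kept in medium 199 + 10% FCS, penicillin/streptomycin, G418 selection. Late-log cells seeded 5 × 10^5/well, 72 h with serial dilutions (2.5–50 mg/ml as printed) in DMSO; DMSO dilution controls. Aliquot mixed 1:1 with Steady-Glo, luminescence (RLU). % inhibition = (N−n)/N × 100 vs untreated control; IC50 by probit analysis.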

Leishmania donovani [2] = assay: Antiamastigote activity against Leishmania donovani MHOM IN/Dd8 in mouse J-774A.1 cells by luciferase reporter gene assay after 72 hrs; type: functional, organism-based, J774.A1; details: for IC50: Leishmania donovani, MHOM IN/Dd8, J774.A1, 72 h
Method in brief: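 J-774A.1 mouse macrophages seeded 5 × 10^4 cells/well in RPMI-1640 + 10% FCS, 37 °C, CO2; after 24 h infected with stationary-phase luciferase-expressing promastigotes (2.5 × 10^5/well). Test material added in fresh complete medium (2.5–50 mg/ml range as printed), 72 h, 37 °C. Medium removed, PBS plus Steady-Glo, luminescence read. Inhibition vs untreated control RLU; IC50 by probit analysis.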

SMILES	IC50 (Leishmania donovani [1])	IC90 (Leishmania donovani [1])	IC90 (Leishmania donovani [2])	IC50 (Leishmania donovani [2])	Activity (Leishmania donovani [1])
Cc1cccc(C)c1-n1ccc(=O)c(OCCCCCOc2c(C)n(-c3c(C)cccc3C)ccc2=O)c1C	6.91 µg/mL (≈ 13.1 µM)	12.5 µg/mL (≈ 23.7 µM)	48.43 µg/mL (≈ 92 µM)	9.64 µg/mL (≈ 18.3 µM)	–
C[C@@H]1[C@H](O)[C@@H](C)/C=C/C=C/C=C/C=C/C=C/C=C/C=C/[C@H](O[C@@H]2O[C@H](C)[C@@H](O)[C@H](N)[C@@H]2O)C[C@@H]2O[C@](O)(C[C@@H](O)C[C@@H](O)[C@H](O)CC[C@@H](O)C[C@@H](O)CC(=O)O[C@H]1C)C[C@H](O)[C@H]2C(=O)O [AMPHOTERICIN B]	–	–	0.1571 µg/mL (≈ 0.17 µM)	0.00646 µg/mL (≈ 0.00699 µM)	–
COc1ccc(-n2ccc(=O)c(OCCCCCOc3c(C)n(-c4ccc(OC)cc4)ccc3=O)c2C)cc1	12.6 µg/mL (≈ 23.7 µM)	43.8 µg/mL (≈ 82.5 µM)	–	–	–
N=C(N)c1ccc(OCCCCCOc2ccc(C(=N)N)cc2)cc1 [PENTAMIDINE]	0.58 µg/mL (≈ 1.7 µM)	0.88 µg/mL (≈ 2.58 µM)	–	–	–
CCCCCCCCCCCCCCCCOP(=O)([O-])OCC[N+](C)(C)C [MILTEFOSINE]	–	–	107.51 µg/mL (≈ 264 µM)	33.9 µg/mL (≈ 83.2 µM)	–
Cc1cccc(-n2ccc(=O)c(OCCCCCOc3c(C)n(-c4cccc(C)c4C)ccc3=O)c2C)c1C	7.37 µg/mL (≈ 14 µM)	19.1 µg/mL (≈ 36.2 µM)	42.3 µg/mL (≈ 80.3 µM)	8.57 µg/mL (≈ 16.3 µM)	–
Cc1c(OCCCCCOc2c(C)n(-c3ccccc3)ccc2=O)c(=O)ccn1-c1ccccc1	22.7 µg/mL (≈ 48.2 µM)	49.8 µg/mL (≈ 106 µM)	–	–	–
Cc1occc(=O)c1OCCCCCOc1c(C)n(C2CCCCC2)ccc1=O	4.59 µg/mL (≈ 11.4 µM)	10.7 µg/mL (≈ 26.6 µM)	102.89 µg/mL (≈ 256 µM)	24 µg/mL (≈ 59.8 µM)	–
Cc1c(OCCCCCOc2c(C)n(Cc3ccccc3)ccc2=O)c(=O)ccn1Cc1ccccc1	9.98 µg/mL (≈ 20 µM)	29.3 µg/mL (≈ 58.7 µM)	99.48 µg/mL (≈ 200 µM)	13.2 µg/mL (≈ 26.4 µM)	–
Cc1c(OCCCCCOc2c(C)n(C3CCCCC3)ccc2=O)c(=O)ccn1C1CCCCC1	4.57 µg/mL (≈ 9.47 µM)	18.6 µg/mL (≈ 38.6 µM)	62.23 µg/mL (≈ 129 µM)	22.8 µg/mL (≈ 47.2 µM)	–
Cc1c(OCCCCCOc2c(C)n(-c3ccc(F)cc3)ccc2=O)c(=O)ccn1-c1ccc(F)cc1	–	–	–	–	inactive
Cc1occc(=O)c1OCCCCCOc1c(C)occc1=O	18.7 µg/mL (≈ 58.3 µM)	122 µg/mL (≈ 382 µM)	112.99 µg/mL (≈ 353 µM)	12.9 µg/mL (≈ 40.2 µM)	–

Second part, the compound after the results:

IC50 (Leishmania donovani [1])	IC90 (Leishmania donovani [1])	IC90 (Leishmania donovani [2])	IC50 (Leishmania donovani [2])	Activity (Leishmania donovani [1])	SMILES
43.6 µg/mL (≈ 105 µM)	856 µg/mL (≈ 2070 µM)	–	–	–	Cc1occc(=O)c1OCCCCCOc1c(C)n(-c2ccc(F)cc2)ccc1=O
17.9 µg/mL (≈ 42.2 µM)	57.9 µg/mL (≈ 137 µM)	–	–	–	Cc1cccc(C)c1-n1ccc(=O)c(OCCCCCOc2c(C)occc2=O)c1C
5.75 µg/mL (≈ 13.1 µM)	20.2 µg/mL (≈ 45.9 µM)	28.58 µg/mL (≈ 64.9 µM)	6.15 µg/mL (≈ 14 µM)	–	Cc1occc(=O)c1OCCCCCOc1c(C)n(-c2ccc([N+](=O)[O-])cc2)ccc1=O
4.04 µg/mL (≈ 9.5 µM)	13.3 µg/mL (≈ 31.3 µM)	38.08 µg/mL (≈ 89.5 µM)	5.32 µg/mL (≈ 12.5 µM)	–	COc1ccccc1-n1ccc(=O)c(OCCCCCOc2c(C)occc2=O)c1C
15.7 µg/mL (≈ 36.5 µM)	38.7 µg/mL (≈ 90.1 µM)	–	–	–	Cc1occc(=O)c1OCCCCCOc1c(C)n(-c2ccc(Cl)cc2)ccc1=O
13.5 µg/mL (≈ 33.1 µM)	47.9 µg/mL (≈ 117 µM)	–	–	–	Cc1occc(=O)c1OCCCCCOc1c(C)n(Cc2ccccc2)ccc1=O
